Test results from publication PMC2655349 (Nuclear medicine and biology, 2009).
Read-outs that look alike come from different tables or passages of the source.

How the values were obtained:
[1] = radiopharmaceutical biodistribution in rats following intravenous injection; format: in vivo, rat; conditions: male rats, i.v.; for Percentage of Injected Dose per Organ, Blood: blood assumed 7% of body mass
Summary of the method: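 67Ga-labelled chelate prepared with ligand in ethanol containing acetylacetone at 70°C for 20 min, diluted with saline to 5–10% ethanol, filtered, purity checked by C18 TLC. Given 1–5 μCi (0.037–0.185 MBq) via femoral vein to ether-anaesthetised male Sprague-Dawley rats. Organs sampled at 1 min and 2 h. Data given as %ID/organ and %ID/g wet tissue; blood taken as 7% and muscle as 42% of body mass.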

[2] = rats, ref [11], cited from earlier work
[3] = 60-minutes rather than 120-minutes post-injection
[4] = 1 min, based on % injected dose per gram

| SMILES | Percentage of Injected Dose per Organ, Brain ([1]; 1 min post-injection) | Percentage of Injected Dose per Organ, Heart ([1]; 1 min post-injection) | Percentage of Injected Dose per Organ, Kidney (1) ([1]; 1 min post-injection) | Percentage of Injected Dose per Organ, Liver ([1]; 1 min post-injection) | Percentage of Injected Dose per Organ, Lungs ([1]; 1 min post-injection) | Percentage of Injected Dose per Organ, Spleen ([1]; 1 min post-injection) | Percentage of Injected Dose per Organ, Blood ([1]; 1 min post-injection) | Percentage of Injected Dose per Organ, Brain ([1]; 120 min post-injection) | Percentage of Injected Dose per Organ, Heart ([1]; 120 min post-injection) | Percentage of Injected Dose per Organ, Kidney (1) ([1]; 120 min post-injection) | Percentage of Injected Dose per Organ, Lungs ([1]; 120 min post-injection) | Percentage of Injected Dose per Organ, Spleen ([1]; 120 min post-injection) | Percentage of Injected Dose per Organ, Blood ([1]; 120 min post-injection) | Heart/Blood ratio [2, 3] | Heart/Liver ratio [2, 3] | Heart/Lung ratio [2, 3] | Heart/Blood ratio [2, 4] | Heart/Liver ratio [2, 4] | Heart/Lung ratio [2, 4] |
| --- | --- | --- | --- | --- | --- | --- | --- | --- | --- | --- | --- | --- | --- | --- | --- | --- | --- | --- | --- |
| [86Rb+].[Cl-] [[^86Rb]RbCl, [^86Rb]rubidium chloride] | 0.08 ± 0.01 Percentage of Injected Dose per Organ | 2.86 ± 0.38 Percentage of Injected Dose per Organ | 6.7 ± 1.1 Percentage of Injected Dose per Organ | 5.4 ± 0.8 Percentage of Injected Dose per Organ | 2.0 ± 0.3 Percentage of Injected Dose per Organ | 0.32 ± 0.08 Percentage of Injected Dose per Organ | 3.61 ± 0.28 Percentage of Injected Dose per Organ | 0.12 ± 0.01 Percentage of Injected Dose per Organ | 0.69 ± 0.02 Percentage of Injected Dose per Organ | 1.01 ± 0.04 Percentage of Injected Dose per Organ | 1.11 ± 0.01 Percentage of Injected Dose per Organ | 0.71 ± 0.13 Percentage of Injected Dose per Organ | 1.43 ± 0.08 Percentage of Injected Dose per Organ | – | – | – | – | – | – |
| [C-]#[N+]CC(C)(C)OC.[C-]#[N+]CC(C)(C)OC.[C-]#[N+]CC(C)(C)OC.[C-]#[N+]CC(C)(C)OC.[C-]#[N+]CC(C)(C)OC.[C-]#[N+]CC(C)(C)OC.[Tc] [[^99mTc]Tc-Sestamibi^1+, [^99mTc]Tc-sestamibi] | – | – | – | – | – | – | – | – | – | – | – | – | – | 208 ± 25 | 5.3 ± 1.7 | 6.5 ± 1.7 | 11.1 ± 0.2 | 1.7 ± 0.1 | 1.3 ± 0.2 |
